The array DNA melting data of Ke et al. (doi:10.1101/2024.01.08.574731)

Key:
[1] = melting temperature; fluorescence melt of hairpins on a sequencing array, two-state fit, raised by 9.35 °C to match UV melts; settings: sodium 0.088 M
In short: (§1)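 Melting temperature and folding enthalpy were obtained by bootstrapped two-state fitting. Fits used Cy3 fluorescence of library hairpins with annealed Cy3 and quencher oligos on a sequenced MiSeq flow cell, imaged in 50 mM Na-HEPES pH 8.0, 25 mM NaCl in 2.5 °C steps up to 60 °C and normalised to pre-quench Cy3 and control constructs. Four replicates were combined by inverse-variance weighting, and fitted temperatures were raised by 9.35 °C to match UV melts.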

[2] = folding enthalpy; higher = less favourable; fluorescence melt of hairpins on a sequencing array, two-state fit; settings: sodium 0.088 M
In short: as §1

Sequence | Tm [1] | folding enthalpy [2]
GTTAGAGGAAACTCTAAC (((((((....))))))) | 51.6 °C | -39.7 kcal/mol
GAACTTGGAAACAGGTTC ((((.((....)).)))) | 41 °C | -32.2 kcal/mol
GATCTCTATGAGATC ((((((...)))))) | 54.6 °C | -31.3 kcal/mol
AGTATGAAAATACT (((((....))))) | 32 °C | -15.2 kcal/mol
GGTTGGGGAAACCTAGCC ((.(.((....)).).)) | 38 °C | -19.1 kcal/mol
GGGACCGAAAGGTACCCC ((((((....)))..))) | 61.3 °C | -12.5 kcal/mol
CGCGGATCGCTCCGCG ((((((....)))))) | 69.2 °C | -28.6 kcal/mol
GCGAACGAAAGTTACGC ((((((....))).))) | 51.5 °C | -22.7 kcal/mol
GTAGGAGGAAACCCCTAC (((((.(....).))))) | 38.3 °C | -32.4 kcal/mol
GATCTCAGATGAGATC ((((((....)))))) | 52.5 °C | -36.3 kcal/mol
GACACACGAAAGTGGTC (((.(((....)))))) | 49.7 °C | -20.7 kcal/mol
GGACCCGAAAGGGTGTCC ((((((....)))..))) | 47.1 °C | -14 kcal/mol
GATCTTCAAGAAGATC ((((((....)))))) | 46 °C | -33.5 kcal/mol
GATCTAATGCTAGATC ((((((....)))))) | 36.5 °C | -29.5 kcal/mol
GGTCTGCGAAAGCAACC (((.(((....)))))) | 44.6 °C | -18.8 kcal/mol
GCCGTCGGAAACGACGAC (.(((((....))))).) | 54.8 °C | -13.3 kcal/mol
GTGGATGGAAACATTCGC (.(.(((....))).).) | 34.9 °C | -28.4 kcal/mol
GATCTTACGAAGATC ((((((...)))))) | 42.9 °C | -34.6 kcal/mol
CTTCCGAAAGGAAG (((((....))))) | 55.8 °C | -21.3 kcal/mol
GCTGTAGGAAACTATGGC ((..(((....)))..)) | 34.7 °C | -26.3 kcal/mol
GAAGTAGAAATACTTC ((((((....)))))) | 42.5 °C | -26.5 kcal/mol
GTGGGTGGAAACGCCTAC ((.((.(....).)).)) | 41.9 °C | -25.3 kcal/mol
GATCCAGTTCTGGATC ((((((....)))))) | 55.5 °C | -39.6 kcal/mol

Sequence | Tm [1] | folding enthalpy [2]
GAAGGAGGAAACTCCTCC (.(((((....))))).) | 40.9 °C | -12.7 kcal/mol
GTGCATGGAAACATGCGC (.(((((....))))).) | 56.9 °C | -21.5 kcal/mol
GATCGGAGGCCGATC ((((((...)))))) | 55.8 °C | -40.3 kcal/mol
GAGGCTACGAAAGTACTC (((..(((....)))))) | 23.8 °C | -10.2 kcal/mol
GTAGAACGAAAGTTGTAC (((.(((....))).))) | 42.8 °C | -31.7 kcal/mol
GGGTTCCCGAAAGGGCCC (((..(((....)))))) | 47.7 °C | -18.6 kcal/mol
GTCTCCCGAAAGGGGAC (((.(((....)))))) | 54.8 °C | -31.4 kcal/mol
GTGTAGCGAAAGCTTCAC (((.(((....))).))) | 51.8 °C | -32 kcal/mol
GTGGACGAAAGTCATCAC ((((((....)))..))) | 36.3 °C | -13.1 kcal/mol
GATCTGTGCCAGATC ((((((...)))))) | 51.1 °C | -38 kcal/mol
GCCGGGCGAAAGCTCAGC ((.(.((....)).).)) | 44.4 °C | -16.9 kcal/mol
GATCCCTTTGGGATC ((((((...)))))) | 63.5 °C | -40.6 kcal/mol
GCAAAGCGAAAGCAGTGC (((..((....))..))) | 44.7 °C | -14 kcal/mol
GGTACCGGAAACGGTGCC ((.((((....)))).)) | 60.6 °C | -38.3 kcal/mol
GATCCAAGTGTGGATC ((((((....)))))) | 50.3 °C | -32.3 kcal/mol
GAGCTTGGAAACAAACTC (((.(((....))).))) | 35.8 °C | -23.9 kcal/mol
GATCGGGAGCCCGATC ((((((....)))))) | 55.5 °C | -36.5 kcal/mol
GGTTCGGCGAAAGCCACC (((..(((....)))))) | 28.7 °C | -9.35 kcal/mol
GCATAGCGAAAGCAAAGC ((.(.((....)).).)) | 32 °C | -9.49 kcal/mol
GAGGACCGAAAGGTTCTC (((.(((....))).))) | 59.4 °C | -35.2 kcal/mol
GCGTCGATACGC ((((....)))) | 52.2 °C | -19.2 kcal/mol
GTGACTGCGAAAGCACAC (((..(((....)))))) | 38.8 °C | -8.82 kcal/mol
GTTCCACGAAAGTGCAAC (((.(((....))).))) | 33.5 °C | -16.9 kcal/mol
